# TLR4 MyD88 comp: inhibitors of TLR4-MyD88 association in cells, primary screen, cell-based, HeLa CL3-4, BLA complementation, FRET ratio. Toll-like receptor 4 (Homo sapiens) + Myeloid differentiation primary response protein …. HeLa CL3-4 TLR4/MyD88 BLA complementation. inhibition, % at 8.4 µM. 200,000 tested, 0.18% active; in the data active = inhibition above about 25%;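 note: 0% = vehicle and 100% = reference inhibitor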
# CHOP UPR activ: activators of apoptotic CHOP UPR arm, primary screen, cell-based, CHO-CHOP luciferase reporter, luminescence, uHTS; UPR activation; percent of tunicamycin response over DMSO baseline; activation, % at 10 µM; 330,000 tested, 0.34% active;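 active = at 10 µM dose, activation of 40% or more, normalized to positive control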;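 note: 100% = tunicamycin at 10 µg/mL and 0% = DMSO alone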
#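 System: CHO-CHOP luciferase reporter cell line | Buffer or medium: F12 medium containing 10% fetal bovine serum | Doses: One dose, 10 µM in 0.5% DMSO | Times: 6 h compound exposure at 37 °C after overnight seeding | Signal: Luciferase luminescence | Read-out: % activation vs tunicamycin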
# NOD2 RIPK2 PPI: NOD2-RIPK2 binding disruptors in cells, primary screen, fluorescence, CHO cells, BLA complementation. CCF4 ratio. inhibition, % at 4.98 µM. 360,000 tested, 0.38% active. AID 624267, 2012; in the data active = inhibition above about 21%;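 note: 0% = vehicle only and 100% = reference blocker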
# Target sequence (O43353 whole entry, looked up): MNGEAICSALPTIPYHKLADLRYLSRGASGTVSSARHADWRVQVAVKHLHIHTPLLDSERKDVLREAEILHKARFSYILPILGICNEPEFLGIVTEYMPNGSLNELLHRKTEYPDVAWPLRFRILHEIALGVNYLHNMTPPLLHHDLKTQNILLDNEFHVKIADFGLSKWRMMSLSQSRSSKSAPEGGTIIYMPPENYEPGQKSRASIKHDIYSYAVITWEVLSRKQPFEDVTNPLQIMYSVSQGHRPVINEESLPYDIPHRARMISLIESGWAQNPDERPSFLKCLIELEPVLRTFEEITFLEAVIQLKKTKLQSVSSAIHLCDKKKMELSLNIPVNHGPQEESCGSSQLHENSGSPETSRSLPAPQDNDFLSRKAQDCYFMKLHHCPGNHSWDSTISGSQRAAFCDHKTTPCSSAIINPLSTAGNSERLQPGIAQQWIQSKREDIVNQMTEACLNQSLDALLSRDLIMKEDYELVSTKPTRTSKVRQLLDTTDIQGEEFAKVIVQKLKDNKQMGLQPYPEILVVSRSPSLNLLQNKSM
# CHOP inh: inhibitors of CHOP promoter induction, primary screen, cell-based, unfolded protein response, luciferase reporter; AID 2732, 2010; inhibition, % at 10 µM; CHO-K1 CHOP-promoter luciferase, tunicamycin-induced, 15-18 h; 220,000 tested, 3.8% active;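 active = compounds that reduced the stress-induced luciferase reporter signal by more than about 70% of percent inhibition, limit read from the data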;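 note: 0% = tunicamycin plus vehicle and 100% = wells without tunicamycin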
# UPR XBP1 act: activators of adaptive XBP1 UPR arm, primary screen, cell-based, CHO-XBP1 luciferase reporter, luminescence, uHTS | IRE1-XBP1 UPR activation; percent of tunicamycin response, DMSO as zero | activation, % at 20 µM | 330,000 tested, 0.33% active | AID 463104, 2010;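 active = versus positive control, 20 µM dose yields 30% or more activation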;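 note: 100% = tunicamycin at 10 µg/mL and 0% = DMSO only wells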
#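 Material: CHO cell line with stable XBP1 luciferase reporter; buffer or medium: F12 medium containing 10% fetal bovine serum; compound: single point, 20 µM final compound, 1% DMSO; incubation: 6 h treatment, 37 °C; measured by: glow luminescence from Steady-Glo reagent; evaluation: activation, % of tunicamycin; control set: tunicamycin high, DMSO low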
# TLR9-MyD88 inh: inhibitors of TLR9-MyD88 association in cells, primary screen, cell-based, CHO, BLA complementation, fluorescence. Toll-like receptor 9 (Homo sapiens) + Myeloid differentiation primary response protein …. CCF4 FRET ratio. inhibition, % at 4.98 µM. 340,000 tested, 0.21% active. AID 504734, 2011;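 active = inhibition above the mean over all tested compounds plus 3 SD, cut at about 21% in these data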;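 note: 0% = DMSO only wells and 100% = clavulanate BLA inhibitor control wells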
# Active calls of the source: *; . = no result given. The sample as a whole holds a higher share of hits than the screen did.
SMILES,TLR4 MyD88 comp,CHOP UPR activ,NOD2 RIPK2 PPI,CHOP inh,UPR XBP1 act,TLR9-MyD88 inh
Cc1ccc(NC(=O)c2cc(N3C(=O)CCC3=O)ccc2N2CCCCC2)cc1,5.8,2.3,-10.1,5.9,0.8,7.1
CCOc1cc(OCC)cc(C(=O)N2CCC[C@H]2C(=O)N2CCC[C@H]2C(=O)N(C)Cc2ccccc2)c1,.,.,5.4,.,.,.
CN1CCN(CC(=O)Nc2ccc([N+](=O)[O-])cc2Br)CC1,-25.7,1.2,-6.5,-8.2,-3.4,-2.5
O=C(Nc1ccccn1)c1sc2cccc(F)c2c1Cl,-3.5,-4.2,-5.3,77.6*,-1.8,-4.2
O=C(Nc1cccc(F)c1)C1CCN(C(=O)N2CCOc3ccccc32)CC1,.,-0.9,2.4,.,-1.4,-3.8
Oc1cc(-c2ccccc2)c2ccccc2c1,-0.5,-1.3,2.2,100.6*,-0.7,2.8
Cc1ccc(N2CCN(C(=O)c3ccccc3Br)CC2)c(C)c1,-7.0,0.5,0.5,87.0*,-0.3,7.2
COC(=O)c1ccc(CN2C(=O)NC3(CCCCC3C)C2=O)o1 (stereo not drawn),12.0,-1.8,10.7,8.7,-0.8,4.1
CC(C)(C)c1ccc(/C=N/Nc2ccc(C(=O)O)cc2)cc1,-12.6,-8.7,-3.2,83.5*,-4.5,1.1
CC(CCc1ccccc1)NC(=O)c1ccc(NC(=O)c2ccccc2)cc1 (stereo not drawn),-4.2,-1.6,-1.7,84.8*,-4.7,3.6
COc1ccccc1CN1CCNC(=O)C1CC(=O)NCCc1cnccn1 (stereo not drawn),-10.1,0.1,-4.8,8.1,-2.3,-15.8
COc1cc2c(cc1NC(=O)CSc1nc3ccc(C)cc3[nH]1)oc1ccccc12,13.7,2.8,.,76.7*,-2.5,.
S=C(NC1CCCCCC1)NC1CCCC1,8.6,0.4,-1.4,6.5,-0.1,12.4
CCC(C(=O)Nc1nnc(-c2ccco2)s1)c1ccccc1 (stereo not drawn),9.8,1.3,3.5,74.7*,1.7,6.9
CCc1ccc2[nH]c(=O)c(CN(Cc3ccccc3OC)Cc3nnnn3Cc3ccco3)cc2c1,-5.3,6.8,-11.2,73.5*,0.3,-7.4
Cc1ccc2nc(-c3ccc(NC(=O)CN(c4ccccc4C)S(C)(=O)=O)cc3)sc2c1,6.4,5.2,-6.7,70.2*,-4.0,-0.3
Cn1c(=S)oc2ccccc21,.,1.5,-0.1,6.7,-1.1,-6.2
N#Cc1c(Nc2ccc(F)cc2)sc(C(=O)c2ccccc2)c1N,-14.7,-1.1,-5.5,55.6,2.4,-3.1
O=C(N/N=C\c1ccc(-c2ccc([N+](=O)[O-])cc2)o1)C1COc2ccccc2O1 (stereo not drawn),12.0,-0.2,2.7,81.2*,0.7,-4.8
CC(=O)OC[C@@H]1CN(Cc2ccccc2)C[C@H](n2cnc3c(NC4CCCC4)ncnc32)O1,.,.,-11.6,.,.,.
CCOC(=O)c1sc2nc(NC(=O)C3CC3)sc2c1C,3.8,5.6,3.7,98.7*,3.4,13.1
COc1ccccc1N1CCN(C(c2cc3cc(C)ccc3[nH]c2=O)c2nnnn2C2CCCC2)CC1 (stereo not drawn),-8.5,2.0,-0.5,90.5*,2.6,9.1
CCCN(CCC)S(=O)(=O)c1ccc(C(=O)Nc2nnc(-c3cccc(OC)c3)o2)cc1,-9.8,5.3,-4.0,92.1*,4.0,1.1
CC(=O)c1ccc(N2CCC(c3cc(-c4ccc(Cl)cc4)n[nH]3)CC2)c([N+](=O)[O-])c1,4.1,8.1,-4.8,60.7,6.2,-5.8
O=C(O)C(Cc1ccccc1)N1C(=O)/C(=C/c2cccc3ccccc23)SC1=S (stereo not drawn),-2.6,.,.,106.0*,.,.
SMILES,TLR4 MyD88 comp,CHOP UPR activ,NOD2 RIPK2 PPI,CHOP inh,UPR XBP1 act,TLR9-MyD88 inh
CCOC(=O)Nc1cccc2ccccc12,15.9,-1.3,-21.1,47.9,-1.1,-0.1
CC(C)c1ccc(CNc2ccc([N+](=O)[O-])cn2)cc1,-8.8,4.8,-3.7,83.4*,1.3,0.1
S=c1[nH]nc(-c2cccs2)n1/N=C/c1cn(-c2ccccc2)nc1-c1ccccc1,.,4.2,-14.6,-16.9,14.3,5.2
COc1ccc(-c2cnnc(N/N=C/c3ccc(O)cc3)n2)cc1,-2.4,4.8,1.6,81.4*,9.9,0.5
O=C(ONC(=O)C1C2C=CC(C2)C1C(=O)NOC(=O)c1ccccc1)c1ccccc1 (stereo not drawn),.,.,10.5,.,.,-3.2
CN1CCN(c2ccccc2NC(=O)c2cccc(OCc3ccccc3)c2)CC1,-16.1,0.5,-9.8,78.5*,-2.0,-6.3
CC(=O)c1cccc(-c2ccnc3c2CC(C(=O)Nc2ccc(Cl)c(C(F)(F)F)c2)O3)c1 (stereo not drawn),.,.,2.9,.,.,.
N#Cc1c(Nc2ccc(F)cc2)sc(C(=O)c2ccc(F)cc2)c1N,13.8,-0.8,8.0,75.5*,3.9,3.3
Cc1cc(Cl)ccc1OCCCC(=O)NCCN1C(=O)S/C(=C\c2cccnc2)C1=O,6.2,0.9,6.2,7.3,-2.1,5.9
O=C(Cc1csc(Nc2nc(=S)[nH]c3ccccc23)n1)NCc1cccc(Cl)c1,-2.5,-0.4,-5.6,80.3*,16.1,-7.8
Cc1ccc(/C=C2\SC(=S)N(CCCC(=O)Nc3cc(C)on3)C2=O)cc1,.,-1.3,5.6,.,-9.0,-1.5
C/C(=N\NC(=O)Cc1c[nH]c2ccccc12)c1ccc2ccccc2c1,-11.9,0.0,0.0,81.3*,-1.7,-4.5
COc1ccccc1N/C(N)=N/c1nc(CSc2nc3ccccc3s2)cc(=O)[nH]1,2.1,6.5,.,93.6*,2.0,.
COC(=O)CNc1nc(Cl)nc(Nc2ccc(Cl)cc2)n1,-5.4,2.9,-5.1,74.5*,-0.5,-1.2
O=C(COC(=O)COc1ccccc1F)NCCc1ccc(F)cc1,.,-1.4,-7.6,.,-3.4,-7.6
N#CCCS(=O)(=O)c1nnnn1-c1ccccc1,10.1,.,.,.,.,.
CCOc1cccc(C(=O)Nc2nnc(-c3ccco3)s2)c1,0.6,-2.3,-3.5,73.6*,-6.2,-3.6
Cc1ccc(-c2nc(S(=O)(=O)c3ccc(F)cc3)c(SCC(=O)NCC3CCCO3)o2)cc1 (stereo not drawn),-12.4,-0.5,-4.5,70.2*,0.3,2.0
